Experimental data reported in ChEMBL document CHEMBL1833921, “Synthesis and biological evaluation of phenstatin metabolites” (Bioorg Med Chem, 2011).

Experiments:
[1] = Cell cycle arrest in mouse DA1-3b cells assessed as accumulation at G2/M phase at 10^-6 M after 24 hrs using propidium iodide staining by cytofluorometry (reference value: 18.0 %); assay type: functional, cell-based
Outline: (§1)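 DA1-3b murine leukemia cells were exposed to the compound for 24 h. They were then stained in a solution containing propidium iodide (50 µg/mL) and RNase A (0.5 mg/mL) and analysed on a FACScan cytofluorometer. The percentage of cells in each cell-cycle phase was reported, with several compound concentrations tested.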

[2] = Cell cycle arrest in mouse DA1-3b cells assessed as accumulation at sub-G1 phase at 10^-4 M after 24 hrs using propidium iodide staining by cytofluorometry (reference value: 0.7 %); assay type: functional, cell-based; outline: as §1
[3] = Cell cycle arrest in mouse DA1-3b cells assessed as accumulation at G2/M phase at 10^-4 M after 24 hrs using propidium iodide staining by cytofluorometry (reference value: 18.0 %); assay type: functional, cell-based; outline: as §1
EKVX = test: Cytotoxicity against human EKVX cells after 48 hrs by sulforhodamine B assay; assay type: functional
[4] = Cell cycle arrest in mouse DA1-3b cells assessed as accumulation at S phase at 10^-5 M after 24 hrs using propidium iodide staining by cytofluorometry (reference value: 28.0 %); assay type: functional, cell-based; outline: as §1
NCI-H522 = test: Cytotoxicity against human NCI-H522 cells after 48 hrs by sulforhodamine B assay; assay type: functional; details: NCI-H522, 48 h
[5] = Cell cycle arrest in mouse DA1-3b cells assessed as accumulation at G2/M phase after 24 hrs using propidium iodide staining by cytofluorometry; assay type: functional, cell-based; outline: as §1
HCT-116 = test: Cytotoxicity against human HCT116 cells after 48 hrs by sulforhodamine B assay; assay type: functional; details: HCT-116, 48 h
MDA-MB-435 = test: Cytotoxicity against human MDA-MB-435 cells after 48 hrs by sulforhodamine B assay; assay type: functional; details: MDA-MB-435, 48 h
UACC-62 = test: Cytotoxicity against human UACC62 cells after 48 hrs by sulforhodamine B assay; assay type: functional; details: UACC-62, 48 h
OVCAR-3 = test: Cytotoxicity against human OVCAR3 cells after 48 hrs by sulforhodamine B assay; assay type: functional; details: OVCAR-3, 48 h
MCF7 = test: Cytotoxicity against human MCF7 cells after 48 hrs by sulforhodamine B assay; assay type: functional; details: MCF7, 48 h
[6] = Cell cycle arrest in mouse DA1-3b cells assessed as accumulation at G1 phase at 10^-4 M after 24 hrs using propidium iodide staining by cytofluorometry (reference value: 52.2 %); assay type: functional, cell-based; outline: as §1
SK-MEL-28 = test: Cytotoxicity against human SK-MEL-28 cells after 48 hrs by sulforhodamine B assay; assay type: functional; details: SK-MEL-28, 48 h
[7] = Cell cycle arrest in mouse DA1-3b cells assessed as accumulation at sub-G1 phase at 10^-6 M after 24 hrs using propidium iodide staining by cytofluorometry (reference value: 0.7 %); assay type: functional, cell-based; outline: as §1
MDA-MB-231 = test: Cytotoxicity against human MDA-MB-231/ATCC cells after 48 hrs by sulforhodamine B assay; assay type: functional; details: MDA-MB-231, 48 h
NCI/ADR-RES = test: Cytotoxicity against human NCI/ADR-RES cells after 48 hrs by sulforhodamine B assay; assay type: functional
CCRF-CEM = test: Cytotoxicity against human CCRF-CEM cells after 48 hrs by sulforhodamine B assay; assay type: functional
SF-539 = test: Cytotoxicity against human SF539 cells after 48 hrs by sulforhodamine B assay; assay type: functional; details: SF-539, 48 h
[8] = Inhibition of bovine brain tubulin polymerization after 30 mins by turbidimetry analysis; set-up: species or system Bos taurus
Outline: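 Lyophilized bovine brain tubulin (97%) reconstituted to 5 mg/mL in 80 mM PIPES pH 6.9, 2 mM MgCl₂, 0.5 mM EGTA, 1.0 mM GTP and 5% glycerol. Compound in DMSO was added to this solution in a quartz cuvette at 0 °C. Assembly was followed as the rise in absorbance at 340 nm at 37 °C. IC₅₀ is the molar concentration halving the extent of assembly after 30 min.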

NCI-H322M = test: Cytotoxicity against human NCI-H322M cells after 48 hrs by sulforhodamine B assay; assay type: functional
M14 = test: Cytotoxicity against human M14 cells after 48 hrs by sulforhodamine B assay; assay type: functional; details: M14, 48 h
[9] = Cell cycle arrest in mouse DA1-3b cells assessed as accumulation at G1 phase at 10^-6 M after 24 hrs using propidium iodide staining by cytofluorometry (reference value: 52.2 %); assay type: functional, cell-based; outline: as §1
[10] = Cell cycle arrest in mouse DA1-3b cells assessed as accumulation at G2/M phase at 10^-5 M after 24 hrs using propidium iodide staining by cytofluorometry (reference value: 18.0 %); assay type: functional, cell-based; outline: as §1
[11] = Cell cycle arrest in mouse DA1-3b cells assessed as accumulation at S phase at 10^-6 M after 24 hrs using propidium iodide staining by cytofluorometry (reference value: 28.0 %); assay type: functional, cell-based; outline: as §1
A549 [12] = test: Cytotoxicity against human A549/ATCC cells after 48 hrs by sulforhodamine B assay; assay type: functional; details: A549, 48 h
[13] = Cell cycle arrest in mouse DA1-3b cells assessed as accumulation at sub-G1 phase at 10^-5 M after 24 hrs using propidium iodide staining by cytofluorometry (reference value: 0.7 %); assay type: functional, cell-based; outline: as §1
NCI-H460 = test: Cytotoxicity against human NCI-H460 cells after 48 hrs by sulforhodamine B assay; assay type: functional; details: NCI-H460, 48 h
K562 = test: Cytotoxicity against human K562 cells after 48 hrs by sulforhodamine B assay; assay type: functional; details: K562, 48 h
A498 = test: Cytotoxicity against human A498 cells after 48 hrs by sulforhodamine B assay; assay type: functional; details: A498, 48 h
UO-31 = test: Cytotoxicity against human UO31 cells after 48 hrs by sulforhodamine B assay; assay type: functional; details: UO-31, 48 h
[14] = Cell cycle arrest in mouse DA1-3b cells assessed as accumulation at G1 phase at 10^-5 M after 24 hrs using propidium iodide staining by cytofluorometry (reference value: 52.2 %); assay type: functional, cell-based; outline: as §1
RXF 393 = test: Cytotoxicity against human RXF393 cells after 48 hrs by sulforhodamine B assay; assay type: functional; details: RXF 393, 48 h
HT-29 = test: Cytotoxicity against human HT29 cells after 48 hrs by sulforhodamine B assay; assay type: functional; details: HT-29, 48 h
DU-145 = test: Cytotoxicity against human DU145 cells after 48 hrs by sulforhodamine B assay; assay type: functional; details: DU-145, 48 h
HCC 2998 = test: Cytotoxicity against human HCC2998 cells after 48 hrs by sulforhodamine B assay; assay type: functional; details: HCC 2998, 48 h
KM12 = test: Cytotoxicity against human KM12 cells after 48 hrs by sulforhodamine B assay; assay type: functional; details: KM12, 48 h
SK-OV-3 = test: Cytotoxicity against human SKOV3 cells after 48 hrs by sulforhodamine B assay; assay type: functional; details: SK-OV-3, 48 h
CAKI-1 = test: Cytotoxicity against human Caki1 cells after 48 hrs by sulforhodamine B assay; assay type: functional; details: CAKI-1, 48 h
SF-268 = test: Cytotoxicity against human SF268 cells after 48 hrs by sulforhodamine B assay; assay type: functional; details: SF-268, 48 h
HL-60 = test: Cytotoxicity against human HL60 cells after 48 hrs by sulforhodamine B assay; assay type: functional; details: HL-60, 48 h
A549 [15] = test: Cytotoxicity against human A549 cells after 48 hrs by sulforhodamine B assay; assay type: functional; details: A549, 48 h
SN12C = test: Cytotoxicity against human SN12C cells after 48 hrs by sulforhodamine B assay; assay type: functional
Hs-578T = test: Cytotoxicity against human HS578T cells after 48 hrs by sulforhodamine B assay; assay type: functional
HCT-15 = test: Cytotoxicity against human HCT15 cells after 48 hrs by sulforhodamine B assay; assay type: functional; details: HCT-15, 48 h
[16] = Cell cycle arrest in mouse DA1-3b cells assessed as accumulation at S phase at 10^-4 M after 24 hrs using propidium iodide staining by cytofluorometry (reference value: 28.0 %); assay type: functional, cell-based; outline: as §1
COLO 205 = test: Cytotoxicity against human COLO205 cells after 48 hrs by sulforhodamine B assay; assay type: functional; details: COLO 205, 48 h
MDA-MB-468 = test: Cytotoxicity against human MDA-MB-468 cells after 48 hrs by sulforhodamine B assay; assay type: functional; details: MDA-MB-468, 48 h
OVCAR-5 = test: Cytotoxicity against human OVCAR5 cells after 48 hrs by sulforhodamine B assay; assay type: functional; details: OVCAR-5, 48 h
SF-295 = test: Cytotoxicity against human SF295 cells after 48 hrs by sulforhodamine B assay; assay type: functional; details: SF-295, 48 h
OVCAR-4 = test: Cytotoxicity against human OVCAR4 cells after 48 hrs by sulforhodamine B assay; assay type: functional; details: OVCAR-4, 48 h
SK-MEL-2 = test: Cytotoxicity against human SK-MEL-2 cells after 48 hrs by sulforhodamine B assay; assay type: functional; details: SK-MEL-2, 48 h

SMILES: COc1ccc(C(=O)c2cc(OC)c(OC)c(OC)c2)c(OC)c1O
- Activity [1]: 47.2%
- Activity [2]: 36.5%
- Activity [3]: 25.3%
- GI50 (EKVX): 611 nM
- Activity [4]: 11.8%
- GI50 (NCI-H522): < 10 nM
- Activity [5]: Dose-dependent effect
- GI50 (HCT-116): 32 nM
- GI50 (MDA-MB-435): < 10 nM
- GI50 (UACC-62): 27.3 nM
- GI50 (OVCAR-3): 22.2 nM
- GI50 (MCF7): 26.4 nM
- Activity [6]: 26.1%
- GI50 (SK-MEL-28): 9460 nM
- Activity [7]: 17.5%
- GI50 (MDA-MB-231): 24.6 nM
- GI50 (NCI/ADR-RES): < 10 nM
- GI50 (CCRF-CEM): 28.8 nM
- GI50 (SF-539): 15.1 nM
- IC50 [8]: 3200 nM
- GI50 (NCI-H322M): < 10 nM
- GI50 (M14): < 10 nM
- Activity [9]: 21.5%
- Activity [10]: 32.9%
- Activity [11]: 13.1%
- GI50 (A549 [12]): 41.3 nM
- Activity [13]: 30%
- GI50 (NCI-H460): 50.7 nM
- GI50 (K562): < 10 nM
- GI50 (A498): 2720 nM
- GI50 (UO-31): 48.9 nM
- Activity [14]: 24.7%
- GI50 (RXF 393): 15.9 nM
- GI50 (HT-29): 3460 nM
- GI50 (DU-145): 20.9 nM
- GI50 (HCC 2998): 211 nM
- GI50 (KM12): < 10 nM
- GI50 (SK-OV-3): 89.6 nM
- GI50 (CAKI-1): 120 nM
- GI50 (SF-268): 21.1 nM
- GI50 (HL-60): 23.5 nM
- GI50 (A549 [15]): 41.3 nM
- GI50 (SN12C): 46.9 nM
- GI50 (Hs-578T): < 10 nM
- GI50 (HCT-15): 10.6 nM
- Activity [16]: 11.6%
- GI50 (COLO 205): 6200 nM
- GI50 (MDA-MB-468): 249 nM
- GI50 (OVCAR-5): 651 nM
- GI50 (SF-295): 19.9 nM
- GI50 (OVCAR-4): 73 nM
- GI50 (SK-MEL-2): 26.6 nM
